≈ marks a conversion by molar mass, not a printed value.
System: HL-60
Assay: Cytotoxicity against human HL60 cells after 72 hrs by MTT assay
Assay type: functional, cell-based
Details: HL-60, 72 h
Method in brief: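 HL-60 cells (JCRB 0085) grown in RPMI 1640 with heat-inactivated 10% FBS, L-glutamine, penicillin and streptomycin. Seeded at 4 × 10^4 cells/mL and preincubated 24 h at 37 °C in 5% CO2. Sample added in EtOH-H2O (1:1) at final 0.00001-10 µg/mL; vehicle in control wells. After 72 h, MTT (5 mg/mL in PBS) added for 4 h. Formazan dissolved in DMSO, absorbance read at 550 nm.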

| Structure (SMILES) | IC50 |
| --- | --- |
| COc1ccc(C(=O)O[C@H]2[C@H](O[C@@H]3[C@@H](OC(C)=O)[C@H](O[C@H]4C[C@H]5[C@@H]6CC=C7C[C@@H](O[C@@H]8O[C@H](CO)[C@@H](O)[C@H](O)[C@H]8O)CC[C@]7(C)[C@H]6CC[C@]5(C)[C@@]4(O)[C@H](C)C(=O)CCC(C)C)OC[C@@H]3O)OC[C@@H](O)[C@@H]2O)cc1OC | 0.00013 µg/mL (≈ 0.000122 µM) |
| CC(=O)O[C@H]1[C@H](O[C@H]2C[C@H]3[C@@H]4CC=C5C[C@@H](O[C@@H]6O[C@H](CO[C@@H]7O[C@H](CO)[C@@H](O)[C@H](O)[C@H]7O)[C@@H](O)[C@H](O)[C@H]6O)CC[C@]5(C)[C@H]4CC[C@]3(C)[C@@]2(O)[C@H](C)C(=O)CCC(C)C)OC[C@H](O)[C@@H]1O[C@@H]1OC[C@@H](O)[C@H](O)[C@H]1O | > 10 µg/mL |
| COc1cc(C(=O)O[C@H]2[C@H](O[C@@H]3[C@@H](OC(C)=O)[C@H](O[C@H]4C[C@H]5[C@@H]6CC=C7C[C@@H](O[C@@H]8O[C@H](CO)[C@@H](O)[C@H](O)[C@H]8O)CC[C@]7(C)[C@H]6CC[C@]5(C)[C@@]4(O)[C@H](C)C(=O)CCC(C)C)OC[C@@H]3O)OC[C@@H](O)[C@@H]2O)cc(OC)c1OC | 0.00016 µg/mL (≈ 0.000146 µM) |
| COc1ccc(C(=O)O[C@H]2[C@H](O[C@@H]3[C@@H](OC(C)=O)[C@H](O[C@H]4C[C@H]5[C@@H]6CC=C7C[C@@H](O[C@@H]8O[C@H](CO[C@@H]9O[C@H](CO)[C@@H](O)[C@H](O)[C@H]9O)[C@@H](O)[C@H](O)[C@H]8O)CC[C@]7(C)[C@H]6CC[C@]5(C)[C@@]4(O)[C@H](C)C(=O)CCC(C)C)OC[C@@H]3O)OC[C@@H](O)[C@@H]2O)cc1OC | 0.81 µg/mL (≈ 0.66 µM) |
| COc1cc(C(=O)O[C@H]2[C@H](O[C@@H]3[C@@H](OC(C)=O)[C@H](O[C@H]4C[C@H]5[C@@H]6CC=C7C[C@@H](O[C@@H]8O[C@H](CO[C@@H]9O[C@H](CO)[C@@H](O)[C@H](O)[C@H]9O)[C@@H](O)[C@H](O)[C@H]8O)CC[C@]7(C)[C@H]6CC[C@]5(C)[C@@]4(O)[C@H](C)C(=O)CCC(C)C)OC[C@@H]3O)OC[C@@H](O)[C@@H]2O)cc(OC)c1OC | 0.7 µg/mL (≈ 0.557 µM) |
| CC(=O)O[C@H]1[C@H](O[C@H]2C[C@H]3[C@@H]4CC=C5C[C@@H](O[C@@H]6O[C@H](CO)[C@@H](O)[C@H](O)[C@H]6O)CC[C@]5(C)[C@H]4CC[C@]3(C)[C@@]2(O)[C@H](C)C(=O)CCC(C)C)OC[C@H](O)[C@@H]1O[C@@H]1OC[C@@H](O)[C@H](O)[C@H]1O | 0.013 µg/mL (≈ 0.0144 µM) |
| CC(C)CCC(=O)[C@@H](C)[C@@]1(O)[C@@H](O[C@@H]2OC[C@H](O)[C@H](O)[C@H]2O)C[C@H]2[C@@H]3CC=C4C[C@@H](O[C@@H]5O[C@H](CO)[C@@H](O)[C@H](O)[C@H]5O)CC[C@]4(C)[C@H]3CC[C@@]21C | 0.12 µg/mL (≈ 0.165 µM) |

From ChEMBL document CHEMBL1150651, “Cholestane glycosides from the bulbs of Ornithogalum thyrsoides and their cytotoxic activity against HL-60 leukemia cells” (J Nat Prod, 2002)
